# Assay results taken from ChEMBL document CHEMBL1152556, “Omega-conotoxin GVIA mimetics based on an anthranilamide core: effect of variation in ammonium side chain lengths and incorporation of fluorine” (Bioorg Med Chem, 2009).
# Target: Voltage-dependent N-type calcium channel subunit alpha-1B (Rattus norvegicus, UniProt Q02294)
# Experiment: Displacement of [125I]GVIA from Cav2.2 channel in rat brain by scintillation counting; call rule not given here
# Format: tissue-based
# How it was run: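 Radioligand displacement run in triplicate at room temperature on crude rat brain membrane (8 lg per well, added last) with 125I-GVIA tracer. Buffer: 20 mM HEPES, 75 mM NaCl, 0.2 mM EDTA, 0.2 mM EGTA, leupeptin, aprotinin, 0.1% BSA, pH 7.4. Shaken 1 h, then filtered on PEI-soaked glass fibre and washed with HEPES/125 mM NaCl, pH 7.4. Filter-bound counts read.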
# Voltage-dependent N-type calcium channel subunit alpha-1B, sequence (Q02294 whole entry): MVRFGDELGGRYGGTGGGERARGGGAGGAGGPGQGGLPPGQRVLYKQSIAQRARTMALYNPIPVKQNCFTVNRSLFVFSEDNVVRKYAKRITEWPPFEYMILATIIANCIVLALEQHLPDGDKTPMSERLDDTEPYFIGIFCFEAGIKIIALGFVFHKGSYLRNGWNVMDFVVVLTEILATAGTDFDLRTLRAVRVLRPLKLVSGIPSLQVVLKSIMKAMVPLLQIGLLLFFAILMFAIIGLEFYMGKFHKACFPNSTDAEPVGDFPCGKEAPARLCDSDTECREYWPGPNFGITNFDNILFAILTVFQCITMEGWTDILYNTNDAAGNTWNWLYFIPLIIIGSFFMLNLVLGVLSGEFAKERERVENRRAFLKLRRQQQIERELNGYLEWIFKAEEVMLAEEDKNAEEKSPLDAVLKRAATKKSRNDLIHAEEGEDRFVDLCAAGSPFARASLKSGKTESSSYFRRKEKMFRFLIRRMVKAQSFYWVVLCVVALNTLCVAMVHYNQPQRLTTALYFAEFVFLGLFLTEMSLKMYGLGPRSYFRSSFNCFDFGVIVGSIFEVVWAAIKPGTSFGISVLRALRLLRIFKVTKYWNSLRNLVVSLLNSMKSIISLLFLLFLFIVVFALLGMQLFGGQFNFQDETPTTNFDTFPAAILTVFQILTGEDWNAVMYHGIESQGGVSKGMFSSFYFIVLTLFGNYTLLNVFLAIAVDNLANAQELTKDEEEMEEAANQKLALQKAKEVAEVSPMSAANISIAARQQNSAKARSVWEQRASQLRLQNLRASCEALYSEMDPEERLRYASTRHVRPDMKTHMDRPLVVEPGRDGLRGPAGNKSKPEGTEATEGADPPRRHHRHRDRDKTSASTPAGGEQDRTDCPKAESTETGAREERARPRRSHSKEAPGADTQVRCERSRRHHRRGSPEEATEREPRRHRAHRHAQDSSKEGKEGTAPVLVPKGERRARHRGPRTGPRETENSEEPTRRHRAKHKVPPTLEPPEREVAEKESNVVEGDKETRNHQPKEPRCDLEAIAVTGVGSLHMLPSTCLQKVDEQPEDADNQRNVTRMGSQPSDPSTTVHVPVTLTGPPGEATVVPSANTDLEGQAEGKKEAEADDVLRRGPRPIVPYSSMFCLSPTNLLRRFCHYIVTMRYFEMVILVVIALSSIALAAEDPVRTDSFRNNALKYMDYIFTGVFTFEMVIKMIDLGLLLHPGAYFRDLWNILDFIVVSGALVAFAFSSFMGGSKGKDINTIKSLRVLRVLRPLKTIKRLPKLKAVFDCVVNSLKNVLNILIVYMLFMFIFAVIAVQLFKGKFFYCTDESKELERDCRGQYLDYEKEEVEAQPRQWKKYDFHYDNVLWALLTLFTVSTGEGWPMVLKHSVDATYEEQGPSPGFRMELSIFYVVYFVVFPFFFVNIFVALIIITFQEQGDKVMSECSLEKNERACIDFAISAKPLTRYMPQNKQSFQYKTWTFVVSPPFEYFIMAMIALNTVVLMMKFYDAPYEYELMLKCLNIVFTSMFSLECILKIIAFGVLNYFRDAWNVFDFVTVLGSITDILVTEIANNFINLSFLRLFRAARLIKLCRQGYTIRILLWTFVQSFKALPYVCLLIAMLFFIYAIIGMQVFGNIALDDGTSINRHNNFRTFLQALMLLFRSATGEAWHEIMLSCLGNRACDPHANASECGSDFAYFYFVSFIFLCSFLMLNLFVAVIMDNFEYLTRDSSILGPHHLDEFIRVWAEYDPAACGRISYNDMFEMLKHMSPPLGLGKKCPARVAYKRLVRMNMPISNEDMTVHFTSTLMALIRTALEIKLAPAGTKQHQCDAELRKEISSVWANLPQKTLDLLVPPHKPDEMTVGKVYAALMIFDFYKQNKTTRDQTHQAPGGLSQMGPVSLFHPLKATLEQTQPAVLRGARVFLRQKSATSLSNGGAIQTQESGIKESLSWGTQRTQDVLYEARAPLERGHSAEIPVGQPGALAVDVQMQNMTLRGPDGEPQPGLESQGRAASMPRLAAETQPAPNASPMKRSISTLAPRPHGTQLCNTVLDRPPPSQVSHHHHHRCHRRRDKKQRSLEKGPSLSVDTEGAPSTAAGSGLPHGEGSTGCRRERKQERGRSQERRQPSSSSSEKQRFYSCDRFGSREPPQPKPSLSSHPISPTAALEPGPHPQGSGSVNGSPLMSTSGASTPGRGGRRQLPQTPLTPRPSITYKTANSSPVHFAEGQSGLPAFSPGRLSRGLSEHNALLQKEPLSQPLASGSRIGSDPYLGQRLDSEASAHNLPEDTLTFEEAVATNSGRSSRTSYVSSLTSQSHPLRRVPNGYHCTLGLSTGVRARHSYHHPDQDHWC
smiles,measurement,setting,value
NC(N)=NCCCCCC(=O)Nc1ccc(OCCCN=C(N)N)cc1C(=O)Nc1ccc(Oc2ccccc2)cc1,EC50,read-out: EC50,16 µM
NCCCCCC(=O)Nc1ccc(OCCCN)cc1C(=O)Nc1ccc(Oc2ccccc2)cc1,EC50,read-out: EC50,107 µM
NC(N)=NCCCCCCCC(=O)Nc1ccc(OCCCN=C(N)N)cc1C(=O)Nc1ccc(Oc2ccc(F)cc2)cc1,EC50,read-out: EC50,6 µM
NC(N)=NCCCCCCCC(=O)Nc1ccc(OCCCCN=C(N)N)cc1C(=O)Nc1ccc(Oc2ccccc2)cc1,EC50,read-out: EC50,15 µM
NC(N)=NCCCCC(=O)Nc1ccc(OCCCN=C(N)N)cc1C(=O)Nc1ccc(Oc2ccccc2)cc1,EC50,read-out: EC50,116 µM
NC(N)=NCCCCCCCC(=O)Nc1ccc(OCCCN=C(N)N)cc1C(=O)Nc1ccc(Oc2ccccc2)cc1,EC50,read-out: EC50,13 µM
NC(N)=NCCCCCCCC(=O)Nc1ccc(OCCCN=C(N)N)cc1C(=O)Nc1ccc(Oc2ccc(O)cc2)cc1,EC50,read-out: EC50,16 µM
NCCCCCCCC(=O)Nc1ccc(OCCCCN)cc1C(=O)Nc1ccc(Oc2ccccc2)cc1,EC50,read-out: EC50,90 µM
NCCCCCC(=O)Nc1ccc(OCCCCN)cc1C(=O)Nc1ccc(Oc2ccccc2)cc1,EC50,read-out: EC50,99 µM
NCCCCC(=O)Nc1ccc(OCCCN)cc1C(=O)Nc1ccc(Oc2ccccc2)cc1,EC50,read-out: EC50,77 µM
NC(N)=NCCCCCC(=O)Nc1ccc(OCCCCN=C(N)N)cc1C(=O)Nc1ccc(Oc2ccccc2)cc1,EC50,read-out: EC50,17 µM
NCCCCCCCC(=O)Nc1ccc(OCCCN)cc1C(=O)Nc1ccc(Oc2ccc(O)cc2)cc1,EC50,,Not Active
NCCCCCCCC(=O)Nc1ccc(OCCCN)cc1C(=O)Nc1ccc(Oc2ccccc2)cc1,EC50,read-out: EC50,72 µM
NCCCCCCCC(=O)Nc1ccc(OCCCN)cc1C(=O)Nc1ccc(Oc2ccc(F)cc2)cc1,EC50,,Not Active
